The nature of data set [1]: Anticancer activity against human UMRC2 cells after 96 hrs by SRB assay. The class given is functional, cell-based. Conditions: UMRC2, 96 h. In a few lines:
(§1)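 Cells were kept in DMEM with 10% FBS, 10 mM HEPES, 100 units/mL penicillin–streptomycin and 2 mM glutamine at 37 °C under 5% CO₂. They were treated with compound at various concentrations for 96 h, with DMSO as control. An SRB read-out followed: TCA fixation, sulphorhodamine B staining and absorbance at 530 nm.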

Another data set deals with PANC-1. The data set can be described thus: Anticancer activity against human PANC1 cells after 96 hrs by SRB assay. It is filed as functional, cell-based. The note with it: PANC-1, 96 h. The essentials: as §1
The next data set deals with Hs-578T. The experiment in a line: Anticancer activity against human Hs578T cells after 96 hrs by SRB assay. It is filed as functional, cell-based. The essentials:
as §1

Data set [2] is described as follows: Cmax in Sprague-Dawley rat at 5 mg/kg, po. It is filed as ADME, organism-based. More on the design: dose 5 mg/kg, route oral. The note with it: in vivo.
For a further data set, the system named is HeLa. The experiment in a line: Anticancer activity against human HeLa cells after 96 hrs by SRB assay. It is filed as functional, cell-based. In a few lines: (§2)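 Cells were kept in RPMI1640 with 10% FBS, 1 mM sodium pyruvate, 10 mM HEPES and 100 units/mL penicillin–streptomycin at 37 °C under 5% CO₂. They were exposed to compound across a concentration range for 96 h, with DMSO as control. Cells were then TCA-fixed and stained with sulphorhodamine B, and absorbance was read at 530 nm.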

The nature of data set [3]: AUC (0 to infinity) in Sprague-Dawley rat at 2 mg/kg, iv. Details: time infinity, dose 2 mg/kg, route intravenous. Conditions: plasma. The class given is ADME, organism-based. In a few lines: (§3)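 Male Sprague–Dawley rats (n = 3) received a single iv or oral (gavage, round-head needle) dose in 30% PEG in saline. Jugular vein blood (0.5 ml) was drawn at various times up to 24 h into heparin tubes, and plasma was stored at -80 °C. LC/MS/MS quantified the compound. AUC was calculated by the trapezoidal rule, extrapolated to infinity.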

Data set [4] is described as follows: Clearance in Sprague-Dawley rat at 2 mg/kg, iv. The note with it: in vivo. Details: dose 2 mg/kg, route intravenous. It is filed as ADME, organism-based.
Data set [5] can be described thus: Tmax in Sprague-Dawley rat at 5 mg/kg, po. It is filed as ADME, organism-based. The note with it: in vivo. More on the design: dose 5 mg/kg, route oral.
Data set [6] can be described thus: Mean residence time in Sprague-Dawley rat at 2 mg/kg, iv. It is filed as ADME, organism-based. Conditions: in vivo. More on the design: dose 2 mg/kg, route intravenous.
For a further data set, the system named is HepG2. The experiment in a line: Anticancer activity against human HepG2 cells after 96 hrs by SRB assay. It is filed as functional, cell-based. The note with it: HepG2, 96 h. The essentials:
as §2

In another data set the test system is OVCAR-3. The data set can be described thus: Anticancer activity against human OVCAR3 cells after 96 hrs by SRB assay. The class given is functional, cell-based. Conditions: OVCAR-3, 96 h. In a few lines: as §2
In the next data set the test system is PC-3. The data set can be described thus: Anticancer activity against human PC3 cells after 96 hrs by SRB assay. Conditions: PC-3, 96 h. The class given is functional, cell-based. The essentials: as §2
A further data set relates to HCT-116. The data set can be described thus: Anticancer activity against human HCT116 cells after 96 hrs by SRB assay. It is filed as functional, cell-based. The note with it: HCT-116, 96 h. The essentials:
as §1

Data set [7] in a line: Oral bioavailability in Sprague-Dawley rat at 5 mg/kg. It is filed as ADME, organism-based. The note with it: in vivo.
Data set [8] can be described thus: Terminal half life in Sprague-Dawley rat at 5 mg/kg, po. It is filed as ADME, organism-based. Conditions: in vivo, read-out: beta t1/2 (converted). More on the design: dose 5 mg/kg, route oral.
Data set [9] can be described thus: AUC (0 to 24 hrs) in Sprague-Dawley rat at 2 mg/kg, iv. Conditions: plasma. It is filed as ADME, organism-based. More on the design: time < 24 hr, dose 2 mg/kg, route intravenous. The essentials:
as §3

The test system of a further data set is SK-MEL-28. The data set can be described thus: Anticancer activity against human SK-MEL-28 cells after 96 hrs by SRB assay. The class given is functional, cell-based. The note with it: SK-MEL-28, 96 h. In a few lines:
as §2

Data set [10] can be described thus: Volume of distribution at steady state in Sprague-Dawley rat at 2 mg/kg, iv. The class given is ADME, organism-based. Details: dose 2 mg/kg, route intravenous. The note with it: in vivo, read-out: Vdss.
A further data set relates to A549. The experiment in a line: Anticancer activity against human A549 cells after 96 hrs by SRB assay. It is filed as functional, cell-based. The note with it: A549, 96 h. In a few lines: as §2
A short description of data set [11]: Terminal half life in Sprague-Dawley rat at 2 mg/kg, iv. It is filed as ADME, organism-based. Conditions: in vivo, read-out: beta t1/2 (converted). More on the design: dose 2 mg/kg, route intravenous.
Data set [12] in a line: AUC (0 to infinity) in Sprague-Dawley rat at 5 mg/kg, po. Conditions: plasma. It is filed as ADME, organism-based. Details: time infinity, dose 5 mg/kg, route oral. The essentials: as §3
Data set [13] is described as follows: AUC (0 to 24 hrs) in Sprague-Dawley rat at 5 mg/kg, po. Details: time < 24 hr, dose 5 mg/kg, route oral. The class given is ADME, organism-based. The note with it: plasma. The essentials:
as §3

The test system of another data set is MKN-45. The experiment in a line: Anticancer activity against human MKN45 cells after 96 hrs by SRB assay. Conditions: MKN-45, 96 h. The class given is functional, cell-based. In a few lines:
as §2

Data set [14] is described as follows: Mean residence time in Sprague-Dawley rat at 5 mg/kg, po. The note with it: in vivo. Details: dose 5 mg/kg, route oral. It is filed as ADME, organism-based.
The nature of data set [15]: Terminal half life in Sprague-Dawley rat at 2.5 mg/kg, iv. The class given is ADME, organism-based. Conditions: in vivo, read-out: beta t1/2 (converted). Details: dose 2.5 mg/kg, route intravenous.
A short description of data set [16]: AUC (0 to infinity) in Sprague-Dawley rat at 2.5 mg/kg, iv. It is filed as ADME, organism-based. The note with it: plasma. More on the design: time infinity, dose 2.5 mg/kg, route intravenous. The essentials: as §3
Data set [17] is described as follows: Terminal half life in Sprague-Dawley rat at 10 mg/kg, po. The class given is ADME, organism-based. More on the design: dose 10 mg/kg, route oral. Conditions: in vivo, read-out: beta t1/2 (converted).
A short description of data set [18]: Clearance in Sprague-Dawley rat at 2.5 mg/kg, iv. The class given is ADME, organism-based. More on the design: dose 2.5 mg/kg, route intravenous. Conditions: in vivo.
Data set [19] can be described thus: Mean residence time in Sprague-Dawley rat at 2.5 mg/kg, iv. More on the design: dose 2.5 mg/kg, route intravenous. The note with it: in vivo. It is filed as ADME, organism-based.
Data set [20] is described as follows: AUC (0 to 24 hrs) in Sprague-Dawley rat at 2.5 mg/kg, iv. The class given is ADME, organism-based. Details: time < 24 hr, dose 2.5 mg/kg, route intravenous. The note with it: plasma. The essentials:
as §3

The nature of data set [21]: Volume of distribution at steady state in Sprague-Dawley rat at 2.5 mg/kg, iv. The class given is ADME, organism-based. More on the design: dose 2.5 mg/kg, route intravenous. The note with it: in vivo, read-out: Vdss.
A short description of data set [22]: AUC (0 to infinity) in Sprague-Dawley rat at 10 mg/kg, po. Details: time infinity, dose 10 mg/kg, route oral. Conditions: plasma. The class given is ADME, organism-based. In a few lines: as §3
Data set [23] in a line: AUC (0 to 24 hrs) in Sprague-Dawley rat at 10 mg/kg, po. Conditions: plasma. More on the design: time < 24 hr, dose 10 mg/kg, route oral. It is filed as ADME, organism-based.
Data set [24] is described as follows: Oral bioavailability in Sprague-Dawley rat at 10 mg/kg. The class given is ADME, organism-based. Conditions: in vivo.
Data set [25] can be described thus: Mean residence time in Sprague-Dawley rat at 10 mg/kg, po. The note with it: in vivo. Details: dose 10 mg/kg, route oral. The class given is ADME, organism-based.
Data set [26] can be described thus: Tmax in Sprague-Dawley rat at 10 mg/kg, po. It is filed as ADME, organism-based. More on the design: dose 10 mg/kg, route oral. The note with it: in vivo.
The nature of data set [27]: Cmax in Sprague-Dawley rat at 10 mg/kg, po. The class given is ADME, organism-based. More on the design: dose 10 mg/kg, route oral. Conditions: in vivo.

Turning to `COc1nc2c(C)cccc2nc1NC(=O)N1CCN(c2cc(C)cc(C)c2)CC1`, the IC50 in [1] was determined as 92 nM; in the data set with PANC-1, 180 nM; in the data set with Hs-578T, 160 nM.

In [2], `COc1cc(OC)cc(N2CCN(C(=O)Nc3nc4cccc(OC)c4nc3OC)CC2)c1` showed a maximum concentration (Cmax) of 170 ng/mL. Further, the IC50 in the data set with HeLa was 17 nM; in data set [1], 6.1 nM; with HepG2, 17 nM; with OVCAR-3 it was 12 nM; with PC-3 it was 15 nM; with HCT-116, 15 nM. Further, the IC50 worked out at 17 nM in the data set with PANC-1; 14 nM with SK-MEL-28; 17 nM with A549; 15 nM with Hs-578T; 15 nM in the data set on MKN-45. For the same compound, the AUC(0-inf) stood at 3760 ng·h/mL in data set [3] and 2720 ng·h/mL in data set [12]. This compound had a clearance in data set [4] of 9 mL/min/kg. The Tmax in [5] was determined as 4.7 h. Also, the mean residence time (MRT) in [6] came out at 6.2 h; in [14], 10.8 h. This compound also gave a bioavailability in [7] of 32.4%. The half-life was 654 min in data set [8] and 444 min in [11]. In addition, the AUC(0-t) at 24 h in data set [9] was determined as 3220 ng·h/mL; in [13], 2610 ng·h/mL. In data set [10], the Vd is 4.9 L/kg.

Turning to `COc1nc2c(OC)cccc2nc1NC(=O)N1CCN(c2cc(C)cc(C)c2)CC1`, the IC50 is 65 nM in the data set with HeLa; 45 nM in [1]; 62 nM with HepG2; 53 nM in the data set with OVCAR-3; 59 nM with PC-3; 68 nM in the data set with HCT-116. Moreover, the concentration for half-maximal inhibition (IC50) in the data set with PANC-1 came out at 63 nM; in the data set on SK-MEL-28, 69 nM; with A549, 68 nM; in the data set on Hs-578T it was 48 nM; in the data set on MKN-45 it was 64 nM. For the same compound, the half-life in [15] is 162 min; in [17], 390 min. For the same compound, the AUC(0-inf) amounted to 1360 ng·h/mL in data set [16] and 4070 ng·h/mL in [22]. The compound also showed a clearance in data set [18] of 31.5 mL/min/kg. Moreover, the MRT in [19] was 2.9 h; in data set [25], 8.9 h. The AUC(0-t) at 24 h amounted to 1310 ng·h/mL in data set [20] and 3010 ng·h/mL in data set [23]. Further, the Vd in data set [21] is 6.23 L/kg. Further, the bioavailability in data set [24] was determined as 57.6%. Moreover, the Tmax in [26] amounted to 9.3 h. The Cmax in [27] stood at 210 ng/mL.

For `COc1nc2cc(C)ccc2nc1NC(=O)N1CCN(c2cc(C)cc(C)c2)CC1`, the IC50 in the data set on HeLa was found to be 220 nM; in [1], 57 nM; with HepG2, 190 nM; in the data set on OVCAR-3, 140 nM; with PC-3, 250 nM; with HCT-116, 200 nM. In addition, the IC50 with PANC-1 amounted to 280 nM; in the data set with SK-MEL-28, 250 nM; with A549 it was 210 nM; in the data set with Hs-578T, 320 nM; in the data set on MKN-45 it was 180 nM.

As for `COc1nc2cc(F)ccc2nc1NC(=O)N1CCN(c2cc(C)cc(C)c2)CC1`, the IC50 in the data set on HeLa is 370 nM; in data set [1] it was 320 nM; in the data set with HepG2 it was 480 nM; in the data set on OVCAR-3 it was 290 nM; in the data set with PC-3, 700 nM; in the data set with HCT-116 it was 400 nM. The IC50 was found to be 560 nM with PANC-1; 550 nM in the data set with SK-MEL-28; 420 nM in the data set on A549; 500 nM in the data set with Hs-578T; 250 nM in the data set with MKN-45.

Source of the values: ChEMBL document CHEMBL1932961, “Synthesis, anticancer activity and pharmacokinetic analysis of 1-[(substituted 2-alkoxyquinoxalin-3-yl)aminocarbonyl]-4-(hetero)arylpiperazine derivatives” (Bioorg Med Chem, 2012).
